The values below come from ChEMBL document CHEMBL1156948, “Statistical molecular design of a focused salicylidene acylhydrazide library and multivariate QSAR of inhibition of type III secretion in the Gram-negative bacterium Yersinia” (Bioorg Med Chem, 2010).

In data set [1] the test system is Escherichia coli. The data set is described as follows: Antibacterial activity against Enterotoxigenic Escherichia coli infected in mouse J774 cells assessed as inhibition of bacteria-induced cell death at 25 to 100 uM after 14 hrs using calcein AM staining by fluorescence microscopy. In kind it is functional, organism-based. Summed up: (§1)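 J774A macrophages (4×10⁴/well, DMEM with 10% FCS, gentamicin 3 µg/mL, 24 h at 37 °C, 5% CO2) washed with PBS, then given fresh DMEM with compound plus bacteria (OD600 0.002), final 25, 50, 100 µM, DMSO below 0.5%. ETEC grown overnight in LB at 37 °C, diluted and grown 3 h. 14 h at 37 °C, 5% CO2; CalceinAM 40 min, fluorescence 485/535 nm, confirmed by microscopy; uninfected cells = 100% viability; gentamicin 5 µg/mL rescue control.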

Data set [2] relates to Yersinia pseudotuberculosis YPIII. Briefly: Inhibition of T3S in Yersinia pseudotuberculosis YPIII expressing yopE-luxAB at 6.25 uM after 3 hrs by luciferase reporter gene assay. An outline of the steps:
(§2)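 Strain YPIII pIB102 (yopE-luxAB) grown overnight at room temperature in BHI with 5 mM EGTA and 20 mM MgCl2 (calcium depletion), adjusted to OD600 0.088–0.095. Compound added from DMSO at 1.56–200 µM final (eight concentrations). Shaken 1 h at room temperature, then 2 h at 37 °C. Decanal added and light emission read immediately. Triplicates, repeated at least three times.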

For data set [3] the test system is unchanged. The data set is described as follows: Inhibition of T3S in Yersinia pseudotuberculosis YPIII expressing yopE-luxAB at 25 uM after 3 hrs by luciferase reporter gene assay. An outline of the steps: as §2
Data set [4] relates to Yersinia pseudotuberculosis. Briefly: Antibacterial activity against Yersinia pseudotuberculosis expressing pIB102 at 50 uM after 23 hrs by broth dilution assay. Format: functional, organism-based. An outline of the steps:
(§3)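 Wild-type pIB102 grown overnight in LB at room temperature, diluted to OD600 = 0.1 in LB with 2.5 mM CaCl2. Compound added from DMSO stock to final 50 and 100 µM. Incubated at 37 °C with absorbance at 595 nm read over 23 h.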
Background: Broth dilution looks for growth in wells or tubes with falling amounts of substance.

Data set [5] has as its system Yersinia pseudotuberculosis YPIII. The data set is described as follows: Inhibition of T3S in Yersinia pseudotuberculosis YPIII expressing yopE-luxAB at 50 uM after 3 hrs by luciferase reporter gene assay. Summed up:
as §2
(A reporter such as luciferase makes a cellular process visible.)

Data set [6] relates to Escherichia coli. Briefly: Antibacterial activity against Escherichia coli DH5[alpha] at 100 uM after 23 hrs by broth dilution assay. In kind it is functional, organism-based. An outline of the steps:
(§4)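 Overnight LB culture of E. coli DH5α grown at 37 °C, diluted to OD600 0.1 in LB with 2.5 mM CaCl2; compound added from DMSO stock to final 50 or 100 µM. Incubated at 37 °C with absorbance at 595 nm followed over 23 h.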

The next data set deals with J774. The data set is described as follows: Cytotoxicity against mouse J774 cells at 25 to 100 uM after 14 hrs using calcein AM staining by fluorescence microscopy. The conditions noted are these: j774, 14 h. Format: cell-based. An outline of the steps: as §1
Data set [7] deals with Escherichia coli. Briefly: Antibacterial activity against Escherichia coli DH5[alpha] at 50 uM after 23 hrs by broth dilution assay. Format: functional, organism-based. An outline of the steps: as §4
Data set [8] has as its system Yersinia pseudotuberculosis YPIII. The data set is described as follows: Inhibition of T3S in Yersinia pseudotuberculosis YPIII expressing yopE-luxAB at 200 uM after 3 hrs by luciferase reporter gene assay. An outline of the steps:
as §2

The test system is the same in data set [9]. The data set is described as follows: Inhibition of T3S in Yersinia pseudotuberculosis YPIII expressing yopE-luxAB at 3.13 uM after 3 hrs by luciferase reporter gene assay. Summed up: as §2
For data set [10], the system named is Yersinia pseudotuberculosis. The data set is described as follows: Antibacterial activity against Yersinia pseudotuberculosis expressing pIB102 infected in mouse J774 cells assessed as inhibition of bacteria-induced cell death at 50 uM after 14 hrs using calcein AM staining by fluorescence microscopy. Format: functional, organism-based. An outline of the steps: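 J774A macrophages (4 × 10^4 cells/well) grown 24 h in DMEM/10% FCS/gentamicin. Wild-type pIB102 grown in LB plus kanamycin overnight at room temperature, diluted 1/10 in DMEM, shaken 1 h at room temperature then 2 h at 37 °C. Added at OD600 = 0.002 with compound (25, 50, 100 µM final; DMSO <0.5%). Incubated 14 h, 37 °C, 5% CO2. CalceinAM 40 min, fluorescence 485/535 nm; uninfected cells = 100% viability.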

In data set [11] the test system is Yersinia pseudotuberculosis. The data set is described as follows: Antibacterial activity against Yersinia pseudotuberculosis expressing pIB102 at 100 uM after 23 hrs by broth dilution assay. In kind it is functional, organism-based. Summed up:
as §3

Data set [12] concerns Yersinia pseudotuberculosis YPIII. Briefly: Inhibition of T3S in Yersinia pseudotuberculosis YPIII expressing yopE-luxAB at 12.5 uM after 3 hrs by luciferase reporter gene assay. An outline of the steps:
as §2

The test system is the same in data set [13]. The data set is described as follows: Inhibition of T3S in Yersinia pseudotuberculosis YPIII expressing yopE-luxAB at 100 uM after 3 hrs by luciferase reporter gene assay. An outline of the steps: as §2
For data set [14] the test system is unchanged. Briefly: Inhibition of T3S in Yersinia pseudotuberculosis YPIII expressing yopE-luxAB at 1.56 uM after 3 hrs by luciferase reporter gene assay. An outline of the steps:
as §2

The target of data set [15] is Tyrosine-protein phosphatase YopH (Yersinia pseudotuberculosis serotype I (strain IP32953)) (UniProt P08538). Briefly: Inhibition of YopH in Yersinia pseudotuberculosis YPIII expressing yopE-luxAB treated 3 hrs before substrate addition measured after 15 mins by microplate reader. An outline of the steps: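 Same calcium-depleted YPIII pIB102 cultures and compound exposure (1 h room temperature, then 2 h 37 °C). An aliquot of the bacterial suspension was mixed with 25 mM p-nitrophenyl phosphate, 40 mM MES pH 5.0, 1.6 mM DTT. Incubated 15 min at 37 °C, quenched with 1 M NaOH, absorbance read at 405 nm. Triplicates, repeated at least three times.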
Tyrosine-protein phosphatase YopH (Yersinia pseudotuberculosis serotype I (strain IP32953)), sequence (P08538 whole entry): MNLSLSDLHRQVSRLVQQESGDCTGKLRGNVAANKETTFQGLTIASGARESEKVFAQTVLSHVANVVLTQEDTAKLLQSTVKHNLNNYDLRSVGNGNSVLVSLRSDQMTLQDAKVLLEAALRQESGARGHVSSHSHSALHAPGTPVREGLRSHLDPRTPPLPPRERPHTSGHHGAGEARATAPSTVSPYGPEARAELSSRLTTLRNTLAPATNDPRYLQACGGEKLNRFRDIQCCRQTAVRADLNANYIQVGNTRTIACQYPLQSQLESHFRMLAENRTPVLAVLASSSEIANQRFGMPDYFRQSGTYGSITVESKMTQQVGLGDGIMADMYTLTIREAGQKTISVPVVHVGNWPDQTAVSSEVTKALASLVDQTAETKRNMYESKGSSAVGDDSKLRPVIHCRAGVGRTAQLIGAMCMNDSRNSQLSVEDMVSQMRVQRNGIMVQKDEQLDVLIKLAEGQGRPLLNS

A short description of data set [16]: Aqueous solubility at 200 uM. In kind it is physicochemical. To be noted: buffer.

For orientation: inhibition means the change of the read-out against control, counted positive when it falls.

Calls of active or inactive are those of the source.

Take `COc1cccc(C(=O)N/N=C/c2cccc(F)c2O)c1`: in the data set with Escherichia coli [1], the inhibition entry is “inactive”. Moreover, the inhibition in [2] was 9%; in data set [3] it was 17%; in [5], 45%; in [8], 74%; in [9], 7%; in [12], 11%. Besides, the inhibition in data set [13] was 58%; in data set [14] it was -2%. For the same molecule, the outcome (in data set [4]; in the data set with Escherichia coli [6]; in the data set on Escherichia coli [7]; in data set [11]) was inactive. In addition, in the data set with J774, the Activity result is “Non-toxic”. The inhibition result in data set [10] is “Active”.

Consider `O=C(COc1ccc([N+](=O)[O-])cc1)N/N=C/c1cccc(F)c1O`, for which the inhibition result in the data set with Escherichia coli [1] is “inactive”. Moreover, the inhibition in data set [2] was 6%; in data set [3], 25%; in data set [5] it was 84%; in data set [8], 97%; in data set [9], -5%; in [12], 4%. Further, the inhibition in [13] came out at 95%. The result (in [4]; in the data set with Escherichia coli [6]; with Escherichia coli [7]; in [11]) was inactive. Moreover, the inhibition result in data set [15] and in data set [10] was “Active” in each case. In addition, the Activity entry in the data set with J774 was “Non-toxic”.

Consider `O=C(N/N=C/c1cc(I)cc(I)c1O)c1cc(Cl)cc(Cl)c1`, for which the inhibition came out at 15% in data set [2]; 23% in data set [3]; 26% in data set [5]; 12% in [9]; 17% in data set [12]; 21% in data set [13]. The inhibition in data set [14] was found to be 0%. Also, the result (in [4]; in the data set on Escherichia coli [6]; in the data set with Escherichia coli [7]; in [11]) was inactive. In data set [15], the inhibition result was “inactive”. Moreover, the solubility entry in [16] is on record as “Insoluble”.

For the molecule `CC(C)(C)c1cc(/C=N/NC(=O)c2cccc(C(F)(F)F)c2)c(O)c(C(C)(C)C)c1`, the inhibition result (in the data set on Escherichia coli [1]; in data set [10]) was “inactive” throughout. Besides, the inhibition is 3% in [2]; 6% in data set [3]; 9% in [5]; 2% in [8]; -10% in [9]; 7% in data set [12]. Moreover, the inhibition in data set [13] was 11%. Moreover, the outcome (in [4]; with Escherichia coli [6]; in the data set on Escherichia coli [7]; in data set [11]) was inactive. In addition, in the data set with J774, the Activity result was “Non-toxic”.

`COc1ccc(Br)c(/C=N/NC(=O)c2snnc2C)c1O`: the inhibition in data set [2] stood at 19%; in data set [3], 34%; in data set [5] it was 60%; in data set [9], 14%; in [12], 21%; in data set [13], 71%. Moreover, the inhibition in data set [14] was -5%. Besides, the result (in data set [4]; in the data set on Escherichia coli [6]; in the data set with Escherichia coli [7]; in [11]) was inactive. The solubility result in [16] was “Insoluble”.

As for `O=C(CCc1ccc(F)cc1)N/N=C/c1cc(F)cc(Cl)c1O`, the inhibition result (in the data set on Escherichia coli [1]; in data set [10]) was “inactive” in each case. In addition, the inhibition was -1% in [2]; 15% in data set [3]; 63% in [5]; 94% in data set [8]; 2% in data set [9]; 10% in data set [12]. The figures for the inhibition in [13] and in data set [14] were 90% and -6%, respectively. For the same molecule, the outcome (in [4]; in the data set with Escherichia coli [6]; in the data set on Escherichia coli [7]; in data set [11]) was inactive. Also, the Activity entry with J774 is listed as “Non-toxic”.
